Source: PubChem BioAssay (Johns Hopkins Ion Channel Center)
Most compounds without a hit are left out; they make up all but 3.7% or so of the library.
KCNK3 inh – human KCNK3 channel inhibition, primary screen; hit rate 0.84% among 340,000; B-score at 10 µM; AID 602410; O14649; CHO-KCNK3 thallium flux, FluxOR fluorescence; stronger effect = lower value;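 active = B-score under library mean minus 4 SD, starting fluorescence ratio at most library mean plus 5 SD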;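 also: more negative B-score means stronger inhibition of thallium flux through KCNK3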
KCNQ1 pot – human KCNQ1 channel potentiation or activation; P51787; CHO-K1 KCNQ1, thallium flux FluxOR fluorescence; stronger effect = higher value; B-score at 10 µM; hit rate 0.35% among 310,000; AID 2648;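 active = fluorescence ratio B-score, a plate-corrected score, at least three library SD, with initial intensity B-score within 5 SD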
Target sequence (P51787 whole entry, looked up): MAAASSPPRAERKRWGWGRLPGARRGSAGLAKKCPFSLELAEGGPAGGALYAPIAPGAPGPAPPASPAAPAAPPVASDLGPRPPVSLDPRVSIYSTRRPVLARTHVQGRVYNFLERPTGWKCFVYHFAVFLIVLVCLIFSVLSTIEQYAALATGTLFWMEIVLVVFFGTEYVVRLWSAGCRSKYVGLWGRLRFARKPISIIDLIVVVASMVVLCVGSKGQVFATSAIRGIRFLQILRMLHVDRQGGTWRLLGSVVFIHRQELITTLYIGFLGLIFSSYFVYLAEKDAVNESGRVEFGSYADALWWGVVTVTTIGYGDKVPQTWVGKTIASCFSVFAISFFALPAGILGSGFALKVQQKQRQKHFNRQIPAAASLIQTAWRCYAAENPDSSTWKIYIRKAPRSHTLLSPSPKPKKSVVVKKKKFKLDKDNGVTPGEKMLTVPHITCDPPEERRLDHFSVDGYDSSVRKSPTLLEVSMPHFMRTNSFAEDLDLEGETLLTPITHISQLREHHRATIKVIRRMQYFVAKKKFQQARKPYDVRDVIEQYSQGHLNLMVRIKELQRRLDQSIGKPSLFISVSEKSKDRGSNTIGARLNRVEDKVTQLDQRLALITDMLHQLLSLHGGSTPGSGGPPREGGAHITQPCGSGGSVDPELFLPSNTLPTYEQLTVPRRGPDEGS
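assay system = KCNQ1-transfected CHO-K1 cells | medium = assay buffer with matched DMSO | probe or stimulus = depolarizing K+/Tl+ stimulus, K2SO4 and Tl2SO4 each 12.5 mM in 5x stock | dosing = single dose | incubation = dye 90 min, compound 20 min, room temperature | detection = kinetic FluxOR fluorescence, 10 s baseline plus 110 s post-stimulus | evaluation = ratio B score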
Kir21 inh – blocks the mouse Kir2.1 inward-rectifier potassium channel. B-score at 10 µM. HEK293-Kir2.1, FluxOR thallium flux fluorescence; stronger effect = lower value. P35561. hit rate 0.85% among 310,000. AID 1672;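 active = fluorescence ratio B-score at or below minus 3 SD of library scores, with starting-brightness B-score within 2 SD, cut at about -4.2 in these data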;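 also: channel flux triggered by added potassium and thallium sulfate stimulus; B-score of peak minus minimum fluorescence over baseline after thallium stimulus; more negative B-score means stronger Kir2.1 block with less thallium influx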
KCNQ1 inh – blocks the human KCNQ1 potassium channel | CHO-K1 KCNQ1, FluxOR thallium flux fluorescence; stronger effect = higher value | hit rate 1.3% among 310,000 | B-score at 10 µM | P51787;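 active = compounds whose thallium flux B-score, printed positive for inhibition, exceeds three library SD while starting fluorescence stays within three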;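 also: channel opened by potassium depolarization with thallium stimulus after 20 min compound exposure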
hERG protect – shields human hERG channel from block by proarrhythmic agents. CHO-hERG, FluxOR thallium flux, dofetilide IC70 present. activation (rescue from dofetilide block), less the hit threshold, % at 10 µM. hit rate 0.51% among 310,000. AID 1511;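 active = activation above the mean of controls blocked by dofetilide plus 5 SD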;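 also: thallium influx through hERG after potassium depolarization seen as dye fluorescence rise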
KCNK9 block – human KCNK9 channel inhibition. B-score at 10 µM. HEK293 KCNK9, FluxOR thallium flux fluorescence; stronger effect = lower value. hit rate 1.2% among 310,000. Q9NPC2. AID 488922;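 active = ratio B-score over 3 SD below the library mean, with starting fluorescence within 5 SD of its mean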;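 also: negative B-score means less thallium flux so channel inhibition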
KCNK9 inh conf – confirmation of human KCNK9 potassium channel inhibitors; shares compounds with KCNK9 block; HEK293 KCNK9 cells, FluxOR thallium flux fluorescence; inhibition, % at 10 µM; hit rate 43% among 4,900;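 active = thallium signal inhibited by more than 5 SD of the compound-free buffer control wells, on both duplicate plates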;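 also: 0% = assay buffer control wells without compound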
Kir21 sel – mouse Kir2.1 off-target activity of KCNK9 modulators | hit rate 4% among 4,900 | AID 492993 | Kir2.1 cells, FluxOR thallium flux fluorescence | shares compounds with KCNK9 block | inhibition, % at 10 µM;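 active = thallium signal drop more than 5 SD beyond the mean of the no-compound control wells, seen in both duplicate plates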;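 also: signal is fluorescence rise after thallium addition divided by baseline fluorescence; plate controls were assay buffer only for no effect and full block by chlorpromazine control for full effect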
KCNK9 uninduced – second counter-screen for KCNK9 modulators: effect in non-induced cells; AID 492997; non-induced KCNK9-HEK293, FluxOR thallium flux; inhibition, % at 10 µM; hit rate 40% among 4,900; shares compounds with KCNK9 block;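 active = thallium signal drop beyond 5 SD of the untreated control mean, on both duplicate plates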;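 also: plate controls were buffer only IC0 wells for no effect and SID17386958 at its maximal inhibitory level for full effect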
An asterisk follows results filed as active; i = inactive; / = not tested or not shown.

SMILES	KCNK3 inh	KCNQ1 pot	Kir21 inh	KCNQ1 inh	hERG protect	KCNK9 block	KCNK9 inh conf	Kir21 sel	KCNK9 uninduced
COc1ccc(OC)c(-n2c(SCC(=O)Nc3cccc(S(N)(=O)=O)c3)nc3ccccc3c2=O)c1	i	i	-0.85	i	-9	-13*	56%*	i	34%*
CCOC(=O)c1c(C)[nH]c(C)c1C(=O)CSc1nc2ccccc2c(=O)n1-c1ccc(F)cc1	i	i	0.05	i	-15	-10*	i	i	i
O=C(Nc1ccccn1)c1ccc(Cl)c(S(=O)(=O)N2CCCC2)c1	i	i	0.44	i	-16	i	/	/	/
Cc1cc(Cl)ccc1OC(C)C(=O)N1CCCN(C(=O)C(C)Oc2ccc(Cl)cc2C)CC1 (stereo unspecified)	i	i	1	i	-6	-15*	58%*	i	30%*
CC1CCc2c(sc(NS(=O)(=O)c3ccccc3)c2C(=O)OC(C)C)C1 (stereo unspecified)	i	26*	2.5	i	4	i	i	i	i
COc1cccc(Nc2nc(-c3sc(NC(=O)c4ccco4)nc3C)cs2)c1	i	i	-2.9	i	-26	-11*	50%*	i	i
Nc1ccc2c3c(cccc13)C(=O)N(c1ccccc1)C2=O	i	i	-5.6	i	-42	i	/	/	/
O=C(CSc1nnc(CNC(=O)c2ccco2)o1)Nc1ccc(F)cc1	i	i	-0.47	i	-10	i	/	/	/
Cc1ccc(S(=O)(=O)N2CCCCC2)cc1C(=O)N(CCc1ccccc1)Cc1ccccc1	i	i	1.4	i	-14	-16*	79%*	i	43%*
COc1ccc(Cl)cc1Nc1nc(-c2sc(NC(=O)c3ccco3)nc2C)cs1	i	i	-0.61	i	-36	-11*	i	i	i
Cc1ccc(-c2noc(CSc3nnc(Cc4ccccc4)n3-c3cccc(C)c3)n2)cc1	i	i	-0.48	i	-14	-9.9*	i	i	30%*
CC(C)(C)NC(=S)NC(=O)C12CC3CCC(CC(C3)C1)C2	i	i	0.08	i	-3	i	i	i	i
CC(=O)N(C)c1ccc(NC(=O)C(Sc2ccccc2)c2ccccc2)cc1 (stereo unspecified)	i	i	-1.2	i	-10	i	/	/	/
Cc1cccc(S(=O)(=O)N2CCN(Cc3ccc4c(c3)OCO4)CC2)c1	i	i	-0.74	i	-8	i	i	i	i
Cc1cc(C)c2nc(Cl)c(CN(Cc3ccco3)C(=O)Nc3ccccc3C)cc2c1	i	i	-0.04	i	-9	i	i	i	i
O=C(CN1CCN(c2cccc(Cl)c2)CC1)NC1CCCc2ccccc21 (stereo unspecified)	i	i	-1.8	i	-14	i	i	i	i
CCC(=O)N(Cc1ccco1)c1nc(-c2ccc(OC)cc2)cs1	i	i	1.7	i	-8	i	/	/	/
OCCN1CCN(CCOc2cccc(Cl)c2)CC1	i	i	-0.43	i	-3	i	i	i	i
Cc1cc(C)c2oc(=O)cc(CN3CCN(Cc4ccccc4)CC3)c2c1	i	i	-0.85	i	-12	i	/	/	/
COc1ccccc1CC(=O)c1ccc(OCc2ccccc2)cc1	i	i	-0.76	i	-15	i	i	i	i
Cc1ccccc1C(=O)NC(=S)NCCC1=CCCCC1	i	i	-0.04	i	-8	i	i	i	i
CCC(=O)N=c1sc2c(OC)ccc(OC)c2n1C	i	i	1.1	i	-11	i	/	/	/
